Screening results as filed in PubChem.
Hits are enriched below; roughly 1.8% of the tested compounds scored in any of these assays.
A3G deaminase: APOBEC3G DNA deaminase inhibitors, primary screen, biochemical, fluorescence, single-stranded DNA substrate, uHTS; recombinant A3G, ssDNA deamination FAM/TAMRA fluorescence; inhibition, % at 20 µM; hit rate 0.28% among 330,000;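 active = inhibition of at least 40% at 20 µM, with no more than 30% in the related APOBEC3A deaminase screen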;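 note: plate controls were DMSO wells with A3G for no effect and wells lacking A3G enzyme for full effect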
PHOSPHO1 block: PubChem AID 1565 | inhibition, % at 13.3 µM | recombinant PHOSPHO1, absorbance phosphatase assay | Phosphoethanolamine/phosphocholine phosphatase (Homo sapiens), Q8TCT1 | hit rate 1.1% among 290,000; in the data active = inhibition above about 60%
Target sequence (Q8TCT1 whole entry, looked up): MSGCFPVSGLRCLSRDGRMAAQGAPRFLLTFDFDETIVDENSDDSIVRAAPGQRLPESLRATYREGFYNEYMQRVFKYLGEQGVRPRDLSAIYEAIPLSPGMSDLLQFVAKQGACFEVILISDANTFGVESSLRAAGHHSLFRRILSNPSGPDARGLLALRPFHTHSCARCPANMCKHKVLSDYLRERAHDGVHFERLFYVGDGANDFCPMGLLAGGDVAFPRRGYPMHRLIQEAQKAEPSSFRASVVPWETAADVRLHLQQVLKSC
APOBEC3A inh: APOBEC3A ssDNA deaminase inhibitors, primary screen, selectivity assay for APOBEC3G inhibitor project, biochemical, FAM/TAMRA oligo cleavage fluorescence. DNA dC->dU-editing enzyme APOBEC-3A (Homo sapiens), P31941. recombinant A3A, FAM/TAMRA ssDNA deamination fluorescence. inhibition, % at 20 µM. hit rate 0.41% among 330,000;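 active = at least 40% inhibition at 20 µM here, with at most 30% in a related deaminase screen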;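 note: plate controls were A3A with DMSO for no effect and wells lacking A3A enzyme for full effect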
Target sequence (P31941 whole entry, looked up): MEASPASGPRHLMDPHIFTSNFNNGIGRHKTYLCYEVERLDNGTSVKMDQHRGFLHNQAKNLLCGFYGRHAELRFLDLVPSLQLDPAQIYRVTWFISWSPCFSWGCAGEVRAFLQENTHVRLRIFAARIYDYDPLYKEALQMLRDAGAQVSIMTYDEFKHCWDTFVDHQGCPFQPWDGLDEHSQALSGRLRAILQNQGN
Tb MetRS inh: T. brucei MetRS inhibitors, primary screen, biochemical, luminescence; methionyl-tRNA synthetase (Trypanosoma brucei brucei); purified T. brucei MetRS, ATP depletion, Kinase-Glo luminescence; AID 624268, 2012; hit rate 0.4% among 360,000; inhibition, % at 11.9 µM;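 active = inhibition above a per-plate cutoff of the control wells' mean inhibition plus 3 SD, cut at about 5.5% in these data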;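 note: 0% = DMSO wells median and 100% = median of wells with control inhibitor compound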
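Dosing: 11.9 µM compound single dose, 0.9% DMSO; Assay system: purified T. brucei MetRS enzyme; Measured by: Kinase-Glo luciferase luminescence reporting remaining unconsumed ATP; Schedule: 15 min plus 2 h at 25 °C.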
pCIP destab: p/CIP-EGFP fusion destabilizers, primary screen, fluorescence, F442A cells; Q05BA5; 16 h; decrease of EGFP signal, % at 10 µM; hit rate 0.01% among 290,000; AID 1984, 2009;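 active = EGFP signal decrease of at least 30% at 10 µM or well 3 SD below plate mean, unless failing retest; inactive = the rest, including hits failing retest or dose response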
A3A conf: APOBEC3A deaminase inhibitors, retest, confirmation, selectivity assay for APOBEC3G inhibitor project, biochemical, single concentration, fluorescence readout; shares compounds with APOBEC3A inh; recombinant A3A, ssDNA deaminase UDG fluorescence assay; inhibition, % at 20 µM; hit rate 63% among 1,400;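 active = inhibition reaching a set limit, 80% of the first screen's cutoff, at 20 µM in any replicate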;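 note: plate controls were DMSO wells with A3A for no effect and wells lacking A3A enzyme for full effect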
UDG ctr A3A: E. coli UDG inhibitors, confirmation, counter-screen for APOBEC3A inhibitor project, biochemical, single concentration, fluorescence, FAM/TAMRA oligo. inhibition, % at 20 µM. UDG counterscreen, FAM/TAMRA uracil oligo fluorescence. 1,000 tested, under 10 active. shares compounds with APOBEC3A inh; call rule not given here
A3G conf: APOBEC3G deaminase inhibitor retest, confirmation, biochemical, fluorescence, single-stranded DNA substrate, single concentration | hit rate 72% among 890 | AID 493152, 2011 | shares compounds with A3G deaminase | recombinant A3G ssDNA deaminase, UDG/FAM-TAMRA fluorescence | inhibition, % at 20 µM;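 active = inhibition reaching a set limit in any replicate at 20 µM, the limit being 80% of the first screen's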
UDG ctr A3G: E. coli UDG inhibitors, confirmation, counter-screen for APOBEC3G inhibitor project, biochemical, single concentration, fluorescence, FAM/TAMRA oligo. 710 tested, under 10 active. inhibition, % at 20 µM. shares compounds with A3G deaminase. UDG counterscreen. AID 504715, 2011;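 active = compounds giving 40% or more inhibition at 20 µM in any one of the three replicates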;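 note: plate controls were DMSO wells with UDG and oligo for no effect and DMSO wells lacking both for full effect; inhibitors lower the FAM signal released by uracil excision and alkaline cleavage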
Target sequence (P12295 whole entry, looked up): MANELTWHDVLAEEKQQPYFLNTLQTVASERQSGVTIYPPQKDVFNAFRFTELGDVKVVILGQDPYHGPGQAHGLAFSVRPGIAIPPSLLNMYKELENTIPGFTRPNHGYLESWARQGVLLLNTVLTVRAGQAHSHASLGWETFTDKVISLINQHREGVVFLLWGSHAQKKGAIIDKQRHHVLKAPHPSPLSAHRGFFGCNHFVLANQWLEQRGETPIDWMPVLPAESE
TbMetRS confirm: T. brucei MetRS inhibitors, confirmation, biochemical, luminescence. inhibition, % at 11.9 µM. AID 624412, 2012. shares compounds with Tb MetRS inh. T. brucei MetRS enzyme, luminescence (ATP depletion). hit rate 93% among 1,400; in the data active = inhibition above about 7%
Jurkat tox: Jurkat T cell cytotoxicity, cytotoxicity control for T. brucei MetRS inhibitor project, luminescence, high throughput. shares compounds with Tb MetRS inh. Jurkat cells viability, ATP luminescence. inhibition, % at 8.3 µM. hit rate 12% among 1,400. AID 624413, 2012; in the data active = inhibition above about 15%;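 note: 0% = vehicle and 100% = reference inhibitor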
Tb MetRS inh FP: T. brucei MetRS inhibitors, orthogonal assay for T. brucei MetRS inhibitor project, biochemical, fluorescence polarization; shares compounds with Tb MetRS inh; purified T. brucei MetRS; inhibition, % at 11.9 µM; hit rate 44% among 1,400; AID 651607, 2012; in the data active = inhibition above about 17%;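 note: 0% = vehicle wells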
Starred values were filed as active, the others as inactive; / = no result given.

SMILES | A3G deaminase | PHOSPHO1 block | APOBEC3A inh | Tb MetRS inh | pCIP destab | A3G conf | UDG ctr A3G | others
COc1cccc(/C=N/n2c(-c3n[nH]c4c3CCC4)n[nH]c2=S)c1O | 66.3* | 46.8 | -4.2 | -1.6 | -5.5 | 82.0* | -12.3
CCCCn1c(-c2ccco2)n[nH]c1=S | 63.1* | 9.5 | -2.0 | -1.2 | 4.0 | 65.6* | 4.0
Cc1noc(C)c1S(=O)(=O)N1CCCC(C(=O)NCc2ccccn2)C1 (stereo not given) | 49.0* | 4.9 | 2.9 | -0.8 | -2.4 | 1.0 | /
N/C(=N\c1nc2ccccc2o1)NC(=O)c1ccccc1 | 61.2* | 14.8 | -0.3 | -0.3 | -7.3 | -2.2 | 0.7
Clc1ccc(Cl)c(-c2nn3c(COc4ccccc4)nnc3s2)c1 | 45.9* | 51.6 | 7.0 | -0.1 | 27.8 | 51.0* | 3.1
CN(CC(=O)Nc1ccc(Cl)c(C(F)(F)F)c1)C(=O)CCNC(=O)c1ccco1 | -4.3 | / | -1.0 | 0.7 | / | / | /
C=CCn1c(-c2cccc(OC)c2)n[nH]c1=S | 50.7* | 10.8 | 0.1 | 0.7 | 6.3 | 13.3 | /
Oc1ccc(Br)cc1Cn1nnc2ccccc21 | -8.1 | / | -3.4 | 0.6 | 3.6 | / | /
S=c1[nH]nc(COc2ccccc2)n1/N=C/c1cccnc1 | 55.7* | 46.1 | -1.0 | 0.0 | 9.0 | 77.3* | -2.8
CCOC(=O)C1=CCN(S(=O)(=O)c2ccccc2F)C1c1cccc(C)c1 (stereo not given) | / | / | / | -0.1 | / | / | /
O=C(COC(=O)c1cc(Cl)ccc1O)NCC1CCCO1 (stereo not given) | 6.3 | / | -5.5 | -0.3 | / | / | /
CCOC(=O)c1ccc(S(=O)(=O)Nc2cc(S(=O)(=O)N3CCOCC3)ccc2O)cc1 | 52.1* | / | 0.6 | -0.1 | / | 26.8* | -4.0
Cc1nc2scc(-c3ccccc3)c2c(=O)n1N=C1C=CC(=O)C=C1 | 65.3* | 1.2 | -0.7 | / | -26.5 | 92.7* | 1.5
COc1ccccc1N(C)S(=O)(=O)c1ccc(C(=O)Nc2cc(F)ccc2C)cc1 | -0.3 | / | -0.6 | 0.2 | / | / | /
CC1(C(=O)NCCc2ccccc2)Cc2c(-c3cccc(C(F)(F)F)c3)ccnc2O1 (stereo not given) | / | / | / | 0.3 | / | / | /
COc1ccc(NC(=O)c2cc3ccccc3o2)cc1OC | -9.8 | / | -2.2 | -0.3 | -4.6 | / | /
C=CCn1c(-c2cc(Cl)ccc2OC)n[nH]c1=S | 45.7* | 92.3* | -4.9 | -0.4 | -1.0 | 81.1* | 1.6
C=CCn1c(CSc2nc3ccccc3s2)nnc1SCC(=O)OCC | -5.1 | 17.4 | -1.3 | -0.9 | 1.7 | / | /
CCOc1ccc(N2C(=O)CC(Sc3ncccn3)C2=O)cc1 (stereo not given) | -1.5 | 5.5 | -1.7 | -0.4 | -9.1 | / | /
Cc1ccc(/C=C/S(=O)(=O)NCc2ccc(F)cc2)cc1 | -5.2 | 28.5 | -3.4 | -1.0 | 7.6 | / | /
C=CCn1c(-c2ccc([N+](=O)[O-])cc2)n[nH]c1=S | 45.4* | 25.7 | -5.8 | -1.3 | -5.1 | 78.1* | 0.4
O=C1C(=O)N(CCO)C(c2ccc(Br)cc2)/C1=C(\O)c1ccccc1 (stereo not given) | 44.8* | 18.9 | -6.8 | -1.0 | -4.2 | -59.2 | -1.6
CCOC(=O)c1c(NC(=O)c2ccccc2Br)sc2c1CCc1ccccc1-2 | 46.1* | 70.8* | 3.2 | -0.6 | -9.1 | 33.1* | -3.6
O=S1(=O)N=C(Nc2ccc(N3CCOCC3)cc2)c2ccccc21 | -3.6 | -41.5 | 3.5 | 0.1 | -3.2 | / | /
O=C1CC(c2ccccc2)Sc2nc3ccccc3n21 (stereo not given) | -14.4 | 16.2 | 5.8 | 0.5 | -3.3 | / | /
SMILES | A3G deaminase | PHOSPHO1 block | APOBEC3A inh | Tb MetRS inh | pCIP destab | A3G conf | UDG ctr A3G | others
COc1cccc(C(=O)NCc2n[nH]c(=S)n2-c2cccc(C)c2)c1 | 47.1* | 87.0* | 0.3 | -0.4 | 4.1 | 60.8* | -3.4
Nc1nc(SCc2ccccc2[N+](=O)[O-])c2ncn(Cc3ccccc3)c2n1 | / | / | / | 0.3 | / | / | /
COc1cc(NC(=O)c2ccc(=O)[nH]n2)cc(OC)c1OC | -7.6 | 46.3 | -3.6 | 0.1 | 5.5 | / | /
Cc1cccc(NC(=S)Nc2ccc(N3CCOCC3)cc2)c1C | -1.4 | -1.8 | -1.2 | -0.4 | -12.9 | / | /
O=C(CN(CC(=O)N1CCOCC1)S(=O)(=O)c1ccc(Br)s1)N1CCOCC1 | 46.3* | / | -1.1 | -2.3 | / | 58.3* | -1.8
O=[N+]([O-])c1cc(-n2cnnn2)ccc1N1CCC(Cc2ccccc2)CC1 | -3.8 | -22.6 | 0.8 | -1.4 | -11.0 | / | /
COCc1cc(C)c(C#N)c(=S)[nH]1 | 79.8* | 42.0 | 1.8 | -0.7 | 1.9 | 79.5* | -3.4
O=C(Nc1ccc(Br)cc1)c1cccc(-n2cnnn2)c1 | -2.0 | 4.0 | 50.5* | 6.5* | 8.4 | / | / | A3A conf=-5.0;UDG ctr A3A=2.3;TbMetRS confirm=13.4*;Jurkat tox=1.6;Tb MetRS inh FP=5.6
CCN(CC)c1ccc(NC(=O)c2cnccn2)cc1S(=O)(=O)Nc1ccc(OC)cc1 | -4.4 | -22.6 | 3.6 | 0.4 | 3.0 | / | /
CCC1CCc2c(sc(NC(=O)c3cnccn3)c2C(N)=O)C1 (stereo not given) | 57.9* | -78.1 | -1.8 | 0.0 | -11.7 | 21.9 | 19.2
